Results collected from several papers.
SRD5A1: 3-oxo-5-alpha-steroid 4-dehydrogenase 1 (SRD5A1, Homo sapiens, UniProt P18405)
EDNRA: Endothelin-1 receptor (EDNRA, Homo sapiens, UniProt P25101)
HTR2A: 5-hydroxytryptamine receptor 2A (HTR2A, Homo sapiens, UniProt P28223)

SMILES | target | assay | test system | setting | inhibition
NC/C(=C\F)COc1cccc(Cn2c(=S)[nH]c(=O)c3[nH]cnc32)c1 | Hepatic sodium/bile acid cotransporter (SLC10A1, Homo sapiens, UniProt Q14973) | transporter uptake, inhibitor |  | 30 µM | < 50%
COC(=O)C=Cc1ccc(OC(C)=O)c(OC)c1 | SRD5A1 | enzyme activity in cells, inhibitor | HaCaT | 50 µM | 26.4%
CCN1/C(=C/C(C)=O)Sc2ccc(F)cc21 | EDNRA | ligand displacement, radioligand |  | 10 µM | 9.86%
Cc1cc(F)cc2c(CCC(=O)N[C@@H]3C(=O)NC[C@H]3O)c(-c3ccc(F)cc3)[nH]c12 | EDNRA | cell-free assay |  | 10 µM | -19%
O=C(O)/C=C/c1ccc(O)c(O)c1 | SRD5A1 | enzyme activity in cells, inhibitor | HaCaT | 50 µM | 6.07%
COc1cc2c3c(c1OC)-c1c(OC)ccc(NC(C)=O)c1CC3N(C)CC2 (stereo not drawn) | HTR2A | ligand displacement, radioligand |  | 10 µM | 9%
Cc1cc(O)c(-c2ccc([C@@H](C)CN(C)C)cc2)c2c1[nH]c(=O)c1sccc12 | Serine/threonine-protein kinase A-Raf (ARAF, Homo sapiens, UniProt P10398) | enzyme activity, inhibitor |  | 0.1 µM, lysate | -26%
CC(=O)Oc1ccc(C=CC(=O)O)cc1OC(C)=O | SRD5A1 | enzyme activity in cells, inhibitor | HaCaT | 50 µM | 12.2%
CC[N+]1(C)CCc2cc(OC)c(OC)c3c2C1Cc1cccc(OC)c1-3 (stereo not drawn) | HTR2A | ligand displacement, radioligand |  | 10 µM | 3%
